Reference: ChEMBL document CHEMBL1137088, “Distamycin analogues with enhanced lipophilicity: synthesis and antimicrobial activity” (2004)
≈ marks a conversion by molar mass, not a printed value. Calls of active or inactive are those of the source. No cut-off for these calls is given here.

Assays:
Aspergillus niger [1] = experiment: Antifungal activity against Aspergillus niger IMI17454 strain.; assay type: functional; conditions: Aspergillus niger; read-out: MIC
Staphylococcus aureus [2] = experiment: Antibacterial activity against MRSA PHLS M1 strain; na = not active; assay type: functional, organism-based
[3] = Antibacterial activity against Enterobacter cloacae NCTC 10005 strain; assay type: functional
Aspergillus nidulans [4] = experiment: Antifungal activity against Aspergillus nidulans CABI 0160037 strain; assay type: functional
[5] = Antifungal activity against Candida albicans NCPF 3179 strain; na = not active; assay type: functional
Enterococcus faecalis [6] = experiment: Antibacterial activity against Streptococcus faecalis NCTC 775 strain.; assay type: functional
Proteus vulgaris = experiment: Antibacterial activity against Proteus vulgaris NCTC 4175 strain.; assay type: functional
Staphylococcus aureus [7] = experiment: Antibacterial activity against Staphylococcus aureus NCTC 6571 strain.; assay type: functional
Escherichia coli [8] = experiment: Antibacterial activity against Escherichia coli NCTC 9001 strain; assay type: functional
[9] = system: Mycolicibacterium fortuitum; experiment: Antibacterial activity against Mycobacterium fortuitum NCTC 10394 strain.; assay type: functional
Klebsiella aerogenes [10] = experiment: Antibacterial activity against Klebsiella aerogenes WRL CN 345 strain.; assay type: functional, WRL CN 375; conditions: Klebsiella aerogenes, WRL CN 375; read-out: MIC
Candida albicans = experiment: Antifungal activity against Candida albicans NCPF 3179 strain.; assay type: functional; conditions: Candida albicans; read-out: MIC
Staphylococcus aureus [11] = experiment: Antibacterial activity against methicillin-resistant Staphylococcus aureus (MRSA) PHLS M1 strain.; assay type: functional
Outline: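 Read-out is the minimum inhibitory concentration, reported in µM. Amoxycillin is tested alongside as the reference antibiotic.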

Staphylococcus aureus [12] = experiment: Antibacterial activity against Staphylococcus aureus NCTC 6571 strain; na = not active; assay type: functional, organism-based
Enterobacter cloacae = experiment: Antibacterial activity against Enterobacter cloacae NCTC 10005 strain.; assay type: functional, organism-based
Aspergillus nidulans [13] = experiment: Antifungal activity against Aspergillus nidulans CABI 0160037 strain; na = not active; assay type: functional
Klebsiella aerogenes [14] = experiment: Antibacterial activity against Klebsiella aerogenes WRL CN 345 strain; na = not active; assay type: functional, organism-based
[15] = system: Mycolicibacterium fortuitum; experiment: Antibacterial activity against Mycobacterium fortuitum NCTC 10394 strain; na = not active; assay type: functional, organism-based
[16] = Antibacterial activity against Proteus vulgaris NCTC 4175 strain; na = not active; assay type: functional
Enterococcus faecalis [17] = experiment: Antibacterial activity against Streptococcus faecalis NCTC 775 strain; na = not active; assay type: functional, organism-based
Escherichia coli [18] = experiment: Antibacterial activity against Escherichia coli NCTC 9001 strain.; assay type: functional, organism-based
Aspergillus niger [19] = experiment: Antifungal activity against Aspergillus niger IMI17454 strain; na = not active; assay type: functional
Staphylococcus aureus [20] = experiment: Antibacterial activity against MRSA PHLS M1 strain; assay type: functional

## CC(C)CCn1cc(NC(=O)c2cc(NC=O)cn2C)cc1C(=O)Nc1cc(C(=O)NCCCN2CCN(C)CC2)n(C)c1
Aspergillus niger [1]
  MIC: 140 µM (≈ 85.1 µg/mL)
Staphylococcus aureus [2]
  MIC: inactive
[3]
  MIC: 140 µM (≈ 85.1 µg/mL)
Aspergillus nidulans [4]
  MIC: 69.3 µM (≈ 42.1 µg/mL)
[5]
  MIC: inactive
Enterococcus faecalis [6]
  MIC: 69.3 µM (≈ 42.1 µg/mL)
Proteus vulgaris
  MIC: 140 µM (≈ 85.1 µg/mL)
Staphylococcus aureus [7]
  MIC: 140 µM (≈ 85.1 µg/mL)
Escherichia coli [8]
  MIC: 140 µM (≈ 85.1 µg/mL)
[9]
  MIC: 69.3 µM (≈ 42.1 µg/mL)
Klebsiella aerogenes [10]
  MIC: 140 µM (≈ 85.1 µg/mL)

## Cc1sc(NC(=O)c2cc(NC=O)cn2C)cc1C(=O)Nc1cc(C(=O)NCCCN(C)C)n(C)c1
Candida albicans
  MIC: 159 µM (≈ 81.7 µg/mL)
Aspergillus niger [1]
  MIC: 159 µM (≈ 81.7 µg/mL)
[3]
  MIC: 159 µM (≈ 81.7 µg/mL)
Aspergillus nidulans [4]
  MIC: 159 µM (≈ 81.7 µg/mL)
Enterococcus faecalis [6]
  MIC: 79.6 µM (≈ 40.9 µg/mL)
Proteus vulgaris
  MIC: 79.6 µM (≈ 40.9 µg/mL)
Staphylococcus aureus [7]
  MIC: 39.8 µM (≈ 20.4 µg/mL)
Staphylococcus aureus [11]
  MIC: 159 µM (≈ 81.7 µg/mL)
Escherichia coli [8]
  MIC: 159 µM (≈ 81.7 µg/mL)
[9]
  MIC: 159 µM (≈ 81.7 µg/mL)
Klebsiella aerogenes [10]
  MIC: 159 µM (≈ 81.7 µg/mL)

## CC(=O)Nc1nc(C(=O)Nc2cc(C(=O)Nc3cc(C(=O)NCCCN(C)C)n(C)c3)n(C)c2)c(C(C)C)s1
Candida albicans
  MIC: 74.6 µM (≈ 41.5 µg/mL)
Aspergillus niger [1]
  MIC: 149 µM (≈ 82.9 µg/mL)
[3]
  MIC: 149 µM (≈ 82.9 µg/mL)
Enterococcus faecalis [6]
  MIC: 74.5 µM (≈ 41.5 µg/mL)
Proteus vulgaris
  MIC: 149 µM (≈ 82.9 µg/mL)
Staphylococcus aureus [7]
  MIC: 70 µM (≈ 39 µg/mL)
Staphylococcus aureus [11]
  MIC: 149 µM (≈ 83.1 µg/mL)
Escherichia coli [8]
  MIC: 149 µM (≈ 82.9 µg/mL)
[9]
  MIC: 74.6 µM (≈ 41.5 µg/mL)
Klebsiella aerogenes [10]
  MIC: 149 µM (≈ 82.9 µg/mL)

## CC(C)CCn1cc(NC(=O)c2cc(NC=O)cn2C)cc1C(=O)Nc1cc(C(=O)NCCCN2CCOCC2)n(C)c1
Staphylococcus aureus [12]
  MIC: inactive
Enterobacter cloacae
  MIC: inactive
Aspergillus niger [1]
  MIC: 70.6 µM (≈ 42 µg/mL)
Aspergillus nidulans [13]
  MIC: inactive
Klebsiella aerogenes [14]
  MIC: inactive
[5]
  MIC: inactive
Staphylococcus aureus [11]
  MIC: 70.6 µM (≈ 42 µg/mL)
[15]
  MIC: inactive
[16]
  MIC: inactive
Enterococcus faecalis [17]
  MIC: inactive
Escherichia coli [18]
  MIC: inactive

## Cc1sc(NC=O)cc1C(=O)Nc1cc(C(=O)Nc2cc(C(=O)NCCCN(C)C)n(C)c2)n(C)c1
Staphylococcus aureus [12]
  MIC: inactive
Enterobacter cloacae
  MIC: inactive
Candida albicans
  MIC: 159 µM (≈ 81.7 µg/mL)
Aspergillus niger [19]
  MIC: inactive
Staphylococcus aureus [2]
  MIC: inactive
Aspergillus nidulans [13]
  MIC: inactive
Klebsiella aerogenes [14]
  MIC: inactive
Proteus vulgaris
  MIC: 79.6 µM (≈ 40.9 µg/mL)
[15]
  MIC: inactive
Enterococcus faecalis [17]
  MIC: inactive
Escherichia coli [18]
  MIC: inactive

## CC(=O)Nc1cc(C(=O)Nc2cc(C(=O)Nc3cc(C(=O)NCCCN(C)C)n(C)c3)c(C)s2)n(C)c1
Candida albicans
  MIC: 156 µM (≈ 82.3 µg/mL)
Aspergillus niger [1]
  MIC: 156 µM (≈ 82.3 µg/mL)
[3]
  MIC: 156 µM (≈ 82.3 µg/mL)
Aspergillus nidulans [4]
  MIC: 38.9 µM (≈ 20.5 µg/mL)
Proteus vulgaris
  MIC: 156 µM (≈ 82.3 µg/mL)
Staphylococcus aureus [7]
  MIC: 78.5 µM (≈ 41.4 µg/mL)
Staphylococcus aureus [11]
  MIC: 156 µM (≈ 82.3 µg/mL)
Escherichia coli [8]
  MIC: 156 µM (≈ 82.3 µg/mL)
[9]
  MIC: 38.9 µM (≈ 20.5 µg/mL)
Enterococcus faecalis [17]
  MIC: inactive
Klebsiella aerogenes [10]
  MIC: 156 µM (≈ 82.3 µg/mL)

## COc1ccc(CC(=O)Nc2cc(C(=O)Nc3cc(C(=O)Nc4cc(C(=O)NCCCN(C)C)n(C)c4)n(CCC(C)C)c3)n(C)c2)cc1
Staphylococcus aureus [20]
  MIC: 63.6 µM (≈ 42.8 µg/mL)
Enterobacter cloacae
  MIC: inactive
Candida albicans
  MIC: 15.9 µM (≈ 10.7 µg/mL)
Aspergillus niger [1]
  MIC: 15.9 µM (≈ 10.7 µg/mL)
Aspergillus nidulans [4]
  MIC: 15.9 µM (≈ 10.7 µg/mL)
Enterococcus faecalis [6]
  MIC: 15.9 µM (≈ 10.7 µg/mL)
Staphylococcus aureus [7]
  MIC: 15.9 µM (≈ 10.7 µg/mL)
[16]
  MIC: inactive
[9]
  MIC: 15.9 µM (≈ 10.7 µg/mL)
Escherichia coli [18]
  MIC: inactive
Klebsiella aerogenes [10]
  MIC: 15.9 µM (≈ 10.7 µg/mL)

## CC(C)n1cc(NC(=O)c2cc(NC=O)cn2C)cc1C(=O)Nc1cc(C(=O)NCCCN2CCOCC2)n(C)c1
Staphylococcus aureus [12]
  MIC: inactive
Enterobacter cloacae
  MIC: inactive
Aspergillus niger [19]
  MIC: inactive
Staphylococcus aureus [2]
  MIC: inactive
Aspergillus nidulans [13]
  MIC: inactive
Klebsiella aerogenes [14]
  MIC: inactive
[5]
  MIC: inactive
[15]
  MIC: inactive
[16]
  MIC: inactive
Enterococcus faecalis [17]
  MIC: inactive
Escherichia coli [18]
  MIC: inactive

## CC(C)n1cc(NC(=O)c2cc(NC=O)cn2C)cc1C(=O)Nc1cc(C(=O)NCCCN2CCCC2)n(C)c1
Aspergillus niger [1]
  MIC: 150 µM (≈ 82.6 µg/mL)
[3]
  MIC: 75.2 µM (≈ 41.4 µg/mL)
Aspergillus nidulans [4]
  MIC: 150 µM (≈ 82.6 µg/mL)
[5]
  MIC: inactive
Enterococcus faecalis [6]
  MIC: 75.2 µM (≈ 41.4 µg/mL)
Proteus vulgaris
  MIC: 150 µM (≈ 82.6 µg/mL)
Staphylococcus aureus [7]
  MIC: 150 µM (≈ 82.6 µg/mL)
Staphylococcus aureus [11]
  MIC: 75.2 µM (≈ 41.4 µg/mL)
Escherichia coli [8]
  MIC: inactive
[9]
  MIC: 150 µM (≈ 82.6 µg/mL)
Klebsiella aerogenes [10]
  MIC: 37.6 µM (≈ 20.7 µg/mL)
